How the values were obtained:
ACHN = test: Growth inhibition of human ACHN cells after 48 hrs; format: functional
In short: (§1)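 NCI-60 human tumour cell line panel screen run at the US National Cancer Institute under its standard cytotoxicity protocol. It covers leukaemia, NSCLC, colon, CNS, melanoma, ovarian, renal, prostate and breast lines. An initial single-dose test was followed by five-dose testing with 48 h compound exposure.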

CAKI-1 = test: Growth inhibition of human CAKI-1 cells after 48 hrs; format: functional; conditions: CAKI-1, 48 h; in short: as §1
[1] = Growth inhibition of human RXF393 cells after 48 hrs; format: functional; conditions: RXF 393, 48 h; in short: as §1
[2] = Growth inhibition of human UO31 cells after 48 hrs; format: functional; conditions: UO-31, 48 h
In short: (§2)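 Run by the NCI 58-cell-line screen under its standard cytotoxicity protocol. Compounds were first tested at a single dose, then at five doses. Cells were exposed to compound for 48 h.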

[3] = Growth inhibition of human PC3 cells after 48 hrs; format: functional; conditions: PC-3, 48 h; in short: as §1
T47D = test: Growth inhibition of human T47D cells after 48 hrs; format: functional; in short: as §2
[4] = Growth inhibition of human LOXIMVI cells after 48 hrs; format: functional; conditions: LOX IMVI; in short: as §1
MCF7 = test: Cytotoxicity against human MCF7 cells assessed as cell viability after 24 hrs incubation by MTT assay; format: functional, cell-based; conditions: MCF7, 24 h
In short: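 Cell lines came from DSMZ; primary human fibroblasts served as non-cancer controls. Cells were grown in medium with 10% FCS, seeded at 50,000 cells/ml, and grown 2 days at 37 °C, 10% CO2. Serial dilutions were then added for 24 h. MTT (final 0.5 mg/ml) was added for 2 h. Formazan was pelleted, PBS-washed, dissolved in isopropanol/0.4% HCl and read at 590 nm. Two parallel experiments were run. IC50 was taken as the concentration giving 50% of untreated-control absorbance.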

[5] = Octanol-water partition coefficient, log P of the compound by HPLC analysis; format: physicochemical
In short: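 Lipophilicity was measured by reversed-phase HPLC on a Nucleosil C18 column with isocratic water/methanol (3:1) at 0.5 ml/min and UV detection at 230 and 245 nm. Dead time was set with thiourea (t0 0.728 min). Retention factor was k = (tR − t0)/t0, and log P came from a calibration against at least six reference compounds.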

Saccharomyces cerevisiae = test: Antimicrobial activity against Saccharomyces cerevisiae assessed as inhibition at 20 ug/6 mm disk after 1 to 2 days by agar diffusion assay; format: functional
In short: (§3)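 Standard agar diffusion: 6-mm paper disks loaded with 20 µg of compound were placed on inoculated plates. Inhibition-zone diameter (mm) was read after 1 and 2 days of growth.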

Aspergillus niger = test: Antimicrobial activity against Aspergillus niger assessed as inhibition at 20 ug/6 mm disk after 1 to 2 days by agar diffusion assay; format: functional; in short: as §3
Mycolicibacterium phlei = test: Antimicrobial activity against Mycobacterium phlei assessed as inhibition at 20 ug/6 mm disk after 1 to 2 days by agar diffusion assay; format: functional; in short: as §3
Micrococcus luteus = test: Antimicrobial activity against Micrococcus luteus assessed as inhibition at 20 ug/6 mm disk after 1 to 2 days by agar diffusion assay; format: functional; in short: as §3
Klebsiella pneumoniae = test: Antimicrobial activity against Klebsiella pneumoniae assessed as inhibition at 20 ug/6 mm disk after 1 to 2 days by agar diffusion assay; format: functional; in short: as §3
HL-60(TB) = test: Growth inhibition of human HL-60(TB) cells after 48 hrs; format: functional; conditions: HL-60, 48 h; in short: as §1
K562 = test: Growth inhibition of human K562 cells after 48 hrs; format: functional; conditions: K562, 48 h; in short: as §1
[6] = Growth inhibition of human RPMI8226 cells after 48 hrs; format: functional; conditions: RPMI-8226, 48 h; in short: as §1
A549 = test: Growth inhibition of human A549/ATCC cells after 48 hrs; format: functional; conditions: A549, 48 h; in short: as §1
[7] = Growth inhibition of human HOP92 cells after 48 hrs; format: functional; conditions: HOP-92, 48 h; in short: as §1
NCI-H322M = test: Growth inhibition of human NCI-H322M cells after 48 hrs; format: functional; conditions: read-out: pLC50 (the source's name) (converted); in short: as §1
NCI-H522 = test: Growth inhibition of human NCI-H522 cells after 48 hrs; format: functional; conditions: NCI-H522, 48 h; in short: as §1
[8] = Growth inhibition of human HCT116 cells after 48 hrs; format: functional; conditions: HCT-116, 48 h; in short: as §1
[9] = Growth inhibition of human HCT15 cells after 48 hrs; format: functional; conditions: HCT-15, 48 h; in short: as §1
SW-620 = test: Growth inhibition of human SW620 cells after 48 hrs; format: functional; conditions: SW-620, 48 h; in short: as §2
[10] = Growth inhibition of human SF539 cells after 48 hrs; format: functional; conditions: SF-539, 48 h; in short: as §1
M14 = test: Growth inhibition of human M14 cells after 48 hrs; format: functional; conditions: M14, 48 h; in short: as §1
MDA-MB-435 = test: Growth inhibition of human MDA-MB-435 cells after 48 hrs; format: functional; conditions: MDA-MB-435, 48 h; in short: as §1
[11] = Growth inhibition of human UACC62 cells after 48 hrs; format: functional; conditions: UACC-62, 48 h; in short: as §2
[12] = Growth inhibition of human OVCAR4 cells after 48 hrs; format: functional; conditions: OVCAR-4, 48 h; in short: as §1
[13] = Growth inhibition of human NCI-ADR-RES cells after 48 hrs; format: functional; in short: as §1
786-0 = test: Growth inhibition of human 786-0 cells after 48 hrs; format: functional; conditions: 786-0, 48 h; in short: as §1
[14] = read-out: pLC50 (the source's name) (converted)

COc1ccc(N(CC(=O)NCCC[Te]c2ccccc2)C(=O)c2ccccc2)cc1
GI50 (ACHN): 3.16 µM
LC50 (ACHN): 39.8 µM
TGI (ACHN; read-out: pTGI (converted)): 9.55 µM
GI50 (CAKI-1): 2.95 µM
LC50 (CAKI-1): > 100 µM
TGI (CAKI-1; read-out: pTGI (converted)): 14.8 µM
GI50 [1]: 12 µM
LC50 [1]: 75.9 µM
TGI ([1]; read-out: pTGI (converted)): 30.2 µM
GI50 [2]: 2.75 µM
LC50 [2]: 95.5 µM
TGI ([2]; read-out: pTGI (converted)): 11 µM
GI50 [3]: 2.69 µM
LC50 [3]: > 100 µM
TGI ([3]; read-out: pTGI (converted)): 12.6 µM
GI50 (T47D): 3.39 µM
LC50 (T47D): > 100 µM
TGI (T47D; read-out: pTGI (converted)): 21.4 µM
GI50 [4]: 3.72 µM
LC50 [4]: 100 µM
TGI ([4]; read-out: pTGI (converted)): 14.1 µM
IC50 (MCF7): 27 µM
logP [5]: 1.72
diameter of the inhibition zone (DIZ) (Saccharomyces cerevisiae): 0 mm
diameter of the inhibition zone (DIZ) (Aspergillus niger): 10 mm
diameter of the inhibition zone (DIZ) (Mycolicibacterium phlei): 17 mm
diameter of the inhibition zone (DIZ) (Micrococcus luteus): 13 mm
diameter of the inhibition zone (DIZ) (Klebsiella pneumoniae): 12 mm
GI50 (HL-60(TB)): 2.14 µM
CC50 (HL-60(TB); [14]): > 100 µM
TGI (HL-60(TB); read-out: pTGI (converted)): 5.75 µM
GI50 (K562): 5.13 µM
CC50 (K562; [14]): > 100 µM
TGI (K562; read-out: pTGI (converted)): > 100 µM
GI50 [6]: 3.16 µM
CC50 [6, 14]: > 100 µM
TGI ([6]; read-out: pTGI (converted)): 19.1 µM
GI50 (A549): 0.38 µM
CC50 (A549; [14]): 17.8 µM
TGI (A549; read-out: pTGI (converted)): 2.14 µM
GI50 [7]: 4.07 µM
CC50 [7, 14]: 69.2 µM
TGI ([7]; read-out: pTGI (converted)): 10 µM
CC50 (NCI-H322M): > 100 µM
GI50 (NCI-H522): 3.09 µM
CC50 (NCI-H522; [14]): 53.7 µM
TGI (NCI-H522; read-out: pTGI (converted)): 8.71 µM
GI50 [8]: 2.57 µM
CC50 [8, 14]: 44.7 µM
TGI ([8]; read-out: pTGI (converted)): 10.2 µM
GI50 [9]: 2.95 µM
CC50 [9, 14]: > 100 µM
TGI ([9]; read-out: pTGI (converted)): 15.1 µM
GI50 (SW-620): 3.89 µM
CC50 (SW-620; [14]): 56.2 µM
TGI (SW-620; read-out: pTGI (converted)): 14.5 µM
GI50 [10]: 2.29 µM
CC50 [10, 14]: 28.8 µM
TGI ([10]; read-out: pTGI (converted)): 6.03 µM
GI50 (M14): 4.17 µM
CC50 (M14; [14]): 63.1 µM
TGI (M14; read-out: pTGI (converted)): 15.5 µM
GI50 (MDA-MB-435): 8.13 µM
CC50 (MDA-MB-435; [14]): > 100 µM
TGI (MDA-MB-435; read-out: pTGI (converted)): 30.2 µM
GI50 [11]: 2.51 µM
CC50 [11, 14]: 43.7 µM
TGI ([11]; read-out: pTGI (converted)): 7.59 µM
GI50 [12]: 12 µM
LC50 [12]: 53.7 µM
TGI ([12]; read-out: pTGI (converted)): 25.1 µM
GI50 [13]: 3.24 µM
LC50 [13]: > 100 µM
TGI ([13]; read-out: pTGI (converted)): 10.7 µM
GI50 (786-0): 5.13 µM
LC50 (786-0): 64.6 µM
TGI (786-0; read-out: pTGI (converted)): 19.5 µM
